In ChEMBL document CHEMBL2146361, “Identification of novel α7 nicotinic receptor ligands by in silico screening against the crystal structure of a chimeric α7 receptor ligand binding domain” (Bioorg Med Chem, 2012):

Target: Neuronal acetylcholine receptor subunit alpha-7 (Homo sapiens, UniProt P36544)
Assay: Displacement of [3H]epibatidine from chimeric human alpha7-5-HT3A receptor expressed in HEK293 cells after 2 hrs by scintillation counter analysis
Format: cell-based
Procedure, shortened: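 HEK293 cells grown in DMEM:F12 with 10% fetal calf serum at 37 °C, 7% CO₂, transiently transfected (PEI) and harvested after 2–3 days. 50 μg membranes incubated in 10 mM HEPES pH 7.4 with 3 nM [³H]epibatidine, ≥2 h at 4 °C, 10-point competition; non-specific binding with 3 mM (−)-nicotine.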

Neuronal acetylcholine receptor subunit alpha-7, sequence (P36544 23-502 limits assumed): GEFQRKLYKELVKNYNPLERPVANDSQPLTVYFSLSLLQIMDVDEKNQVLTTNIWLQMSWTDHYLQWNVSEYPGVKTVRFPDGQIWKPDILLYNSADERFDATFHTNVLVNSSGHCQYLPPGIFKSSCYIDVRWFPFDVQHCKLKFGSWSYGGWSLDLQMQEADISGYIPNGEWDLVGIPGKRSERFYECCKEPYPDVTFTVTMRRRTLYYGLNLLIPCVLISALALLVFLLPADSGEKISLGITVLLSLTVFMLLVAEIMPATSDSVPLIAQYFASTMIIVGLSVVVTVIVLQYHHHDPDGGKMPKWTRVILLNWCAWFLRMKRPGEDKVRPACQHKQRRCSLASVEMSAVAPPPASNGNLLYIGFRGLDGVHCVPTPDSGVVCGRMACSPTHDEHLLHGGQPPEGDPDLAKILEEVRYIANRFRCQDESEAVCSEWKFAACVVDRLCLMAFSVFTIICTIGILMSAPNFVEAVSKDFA

SMILES | pKi | Ki | pKd
CC1CCN(CC(O)COc2ccc(-c3ccccc3)cc2)CC1 (configuration not stated) | 5.7 | – | –
c1ccc(C2CN3CCC2CC3)cc1 (configuration not stated) | 6.7 | 200 nM | –
CN1CCc2[nH]c3ccccc3c2C1 | 5.2 | – | –
COc1cc2c(cc1OC)C1CC(c3ccccc3)CCN1CC2 (configuration not stated) | 5.8 | – | –
CC1CCN2CCc3c([nH]c4ccccc34)C2C1 (configuration not stated) | 6.4 | 400 nM | –
CC1CC2(CCCCCC2)NCc2ccccc21 (configuration not stated) | 5.1 | – | –
CC1/C(=N/O)CC(c2ccccc2)N(C)C1c1ccccc1 (configuration not stated) | 5.3 | – | –
CC1C(c2ccccc2)NC(c2ccccc2)C(C)C1(C)O (configuration not stated) | 5.4 | – | –
N#CCOCC(O)C[n+]1ccccc1 (configuration not stated) | 5.6 | – | –
Clc1ccc(C2CC3CCC2N3)cn1 (configuration not stated) [EPIBATIDINE] | – | – | 8.2
